{
  "source": "paper PMC7797908",
  "about": "(iScience, 2021)",
  "tested_on": "CAspII",
  "experiment": "Michaelis-Menten kinetics of L-asparagine hydrolysis",
  "assay_type": "biochemical, uncultured Gemmatimonadota bacterium",
  "settings": "free enzyme; assay pH and temperature only in supplement",
  "summary_of_the_method": "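Synthetic codon-optimised gene fused to a C-terminal His6 tag in pET21a(+) and expressed in E. coli. Mid-log cultures in LB were induced with 0.2 mM IPTG for 3 hours at 30°C. Protein was purified on nickel-agarose; the preparation was enriched but not fully pure. Km was fitted to the classical Michaelis-Menten equation with L-asparagine as substrate, reported as mean ± SEM.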",
  "data": [
    {"smiles": "NC(=O)C[C@H](N)C(=O)O", "note": "[L-asparagine]", "values": [
      {"measurement": "Km", "value": "350 ± 20", "unit": "µM"}
    ]}
  ]
}
